Test results taken from ChEMBL document CHEMBL4680335, “Synthesis, anticancer and antimicrobial evaluation of new benzofuran based derivatives: PI3K inhibition, quorum sensing and molecular modeling study” (Bioorg Med Chem, 2021).
Converted amounts (≈) assume the structure as drawn.

Legend:
HepG2 = assay: Antiproliferative activity against human HepG2 cells assessed as reduction in cell growth; assay type: functional, cell-based
MCF7 [1] = assay: Antiproliferative activity against human MCF7 cells assessed as reduction in cell growth; assay type: functional, cell-based
HeLa = assay: Antiproliferative activity against human HeLa cells assessed as reduction in cell growth; assay type: functional, cell-based
PC-3 = assay: Antiproliferative activity against human PC3 cells assessed as reduction in cell growth; assay type: functional, cell-based
[2] = Inhibition of quorum sensing in Chromobacterium violaceum ATCC 12472 assessed as inhibition zone at 5 mg/ml incubated for 48 hrs by well diffusion method; assay type: functional; conditions: read-out: IZ
How it was run: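 Chromobacterium violaceum ATCC 12472 grown in LB broth at 28 °C, 48 h. 50 μL inoculated into 5 ml soft LB agar and overlaid on LB agar plates. Wells received 100 μL compound in DMSO (5 mg/ml); DMSO as negative control. 28 °C, 48 h. Growth-inhibition radius r1 and pigment-plus-growth radius r2 measured; QS inhibition = r2 − r1 (mm).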

Candida albicans [3] = assay: Antifungal activity against Candida albicans CS35 assessed as reduction in fungal growth incubated for 18 hrs by two-fold serial dilution method; assay type: functional
How it was run: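 Broth microdilution per CLSI M27-A3/M38-A2. Selection: compounds active in agar diffusion. Twofold (1:1) dilutions in 0.1 ml yeast peptone dextrose medium; fluconazole as positive control.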

Candida albicans [4] = assay: Antifungal activity against Candida albicans CS35 assessed as diameter of zone inhibition at 5 mg/ml incubated for 24 hrs by agar plate diffusion method; assay type: functional; conditions: read-out: DIZ
How it was run: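 Cup diffusion using Sabouraud's medium for C. albicans. 100 μL compound in DMSO (5 mg/mL) per well, DMSO as negative control, fluconazole as reference. 37 °C, 24 h; inhibition zone diameter in mm.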

Staphylococcus aureus [5] = assay: Antibacterial activity against Staphylococcus aureus ATCC 29213 assessed as diameter of zone inhibition at 5 mg/ml incubated for 24 hrs by agar plate diffusion method; assay type: functional; conditions: read-out: DIZ
How it was run: (§1)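 Cup (well) agar diffusion in Mueller Hinton agar. Overnight MH broth culture diluted to 0.5 McFarland; 20 μL mixed into MH agar at 50 °C, poured into 9-cm plates. Wells cut with a cork borer and filled with 100 μL compound in DMSO (final 5 mg/mL). DMSO as negative control, ampicillin/clavulanic acid as reference. 37 °C, 24 h; inhibition zone diameter in mm.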

Pseudomonas aeruginosa [6] = assay: Antibacterial activity against Pseudomonas aeruginosa PAO1 assessed as diameter of zone inhibition at 5 mg/ml incubated for 24 hrs by agar plate diffusion method; assay type: functional; conditions: read-out: DIZ; how it was run: as §1
Pseudomonas aeruginosa [7] = assay: Antibacterial activity against Pseudomonas aeruginosa PAO1 assessed as reduction in bacterial growth incubated for 18 hrs by two-fold serial dilution method; assay type: functional
How it was run: (§2)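 Broth microdilution per CLSI 2015. Selection: compounds active in agar diffusion. Twofold (1:1) dilutions in 0.1 ml MH broth; inoculum 5 × 10^6 CFU/ml diluted suspension. Ampicillin/clavulanic acid as positive control.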

Staphylococcus aureus [8] = assay: Antibacterial activity against Staphylococcus aureus ATCC 29213 assessed as reduction in bacterial growth incubated for 18 hrs by two-fold serial dilution method; assay type: functional; how it was run: as §2
[9] = Safety index, ratio of IC50 for cytotoxicity against human WI-38 cells to IC50 for antiproliferative activity against human HepG2 cells; assay type: toxicity, cell-based; conditions: WI-38 cells versus HepG2 cells
MCF7 [10] = assay: Induction of apoptosis in human MCF7 cells assessed as necrotic cells at […] incubated for 24 hrs by Annexin V-FITC and propidium iodide staining based flow cytometry analysis (reference value: 1.21 %); assay type: functional; set-up: dose or concentration left out as unconfirmed
[11] = Safety index, ratio of IC50 for cytotoxicity against human WI-38 cells to IC50 for antiproliferative activity against human HeLa cells; assay type: toxicity, cell-based; conditions: WI-38 cells versus HeLa cells
[12] = Safety index, ratio of IC50 for cytotoxicity against human WI-38 cells to IC50 for antiproliferative activity against human MCF7 cells; assay type: toxicity, cell-based; conditions: WI-38 cells versus MCF7 cells
[13] = target: Phosphatidylinositol 4,5-bisphosphate 3-kinase catalytic subunit alpha isoform (Homo sapiens, UniProt P42336); assay: Inhibition of human PI3Kalpha by ELISA
How it was run: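 Human PI3Kα activity measured by ELISA in wells coated with a PI3K-specific antibody. Standard or test compound was added at room temperature and absorbance read. A log–log standard curve related absorbance to standard concentration. Percent inhibition was calculated against control, and IC50 was obtained from concentration/inhibition curves.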

MCF7 [14] = assay: Induction of apoptosis in human MCF7 cells assessed as early apoptotic cells at […] incubated for 24 hrs by Annexin V-FITC and propidium iodide staining based flow cytometry analysis (reference value: 0.42 %); assay type: functional; set-up: dose or concentration left out as unconfirmed
MCF7 [15] = assay: Induction of cell cycle arrest in human MCF7 cells assessed as accumulation at G2/M phase at […] incubated for 24 hrs by propidium iodide staining based flow cytometry analysis (reference value: 9.85 %); assay type: functional; set-up: dose or concentration left out as unconfirmed
MCF7 [16] = assay: Induction of apoptosis in human MCF7 cells assessed as accumulation at preG1 phase at […] incubated for 24 hrs by propidium iodide staining based flow cytometry analysis (reference value: 1.78 %); assay type: functional; set-up: dose or concentration left out as unconfirmed
WI-38 = assay: Cytotoxicity against human WI38 cells by MTT assay; assay type: cell-based
MCF7 [17] = assay: Induction of cell cycle arrest in human MCF7 cells assessed as accumulation at G0-G1 phase at […] incubated for 24 hrs by propidium iodide staining based flow cytometry analysis (reference value: 53.89 %); assay type: functional; set-up: dose or concentration left out as unconfirmed
MCF7 [18] = assay: Induction of apoptosis in human MCF7 cells assessed as late apoptotic cells at […] incubated for 24 hrs by Annexin V-FITC and propidium iodide staining based flow cytometry analysis (reference value: 0.15 %); assay type: functional; set-up: dose or concentration left out as unconfirmed
[19] = Safety index, ratio of IC50 for cytotoxicity against human WI-38 cells to IC50 for antiproliferative activity against human PC-3 cells; assay type: toxicity, cell-based; conditions: WI-38 cells versus PC-3 cells
MCF7 [20] = assay: Induction of cell cycle arrest in human MCF7 cells assessed as accumulation at S phase at […] incubated for 24 hrs by propidium iodide staining based flow cytometry analysis (reference value: 36.26 %); assay type: functional; set-up: dose or concentration left out as unconfirmed
Bacillus cereus [21] = assay: Antibacterial activity against Bacillus cereus UW85 assessed as diameter of zone inhibition at 5 mg/ml incubated for 24 hrs by agar plate diffusion method; assay type: functional; conditions: read-out: DIZ; how it was run: as §1
Bacillus cereus [22] = assay: Antibacterial activity against Bacillus cereus UW85 assessed as reduction in bacterial growth incubated for 18 hrs by two-fold serial dilution method; assay type: functional; how it was run: as §2
Escherichia coli = assay: Antibacterial activity against Escherichia coli ATCC 12435 assessed as diameter of zone inhibition at 5 mg/ml incubated for 24 hrs by agar plate diffusion method; assay type: functional; conditions: read-out: DIZ; how it was run: as §1

Phosphatidylinositol 4,5-bisphosphate 3-kinase catalytic subunit alpha isoform, sequence (P42336 whole entry, canonical isoform): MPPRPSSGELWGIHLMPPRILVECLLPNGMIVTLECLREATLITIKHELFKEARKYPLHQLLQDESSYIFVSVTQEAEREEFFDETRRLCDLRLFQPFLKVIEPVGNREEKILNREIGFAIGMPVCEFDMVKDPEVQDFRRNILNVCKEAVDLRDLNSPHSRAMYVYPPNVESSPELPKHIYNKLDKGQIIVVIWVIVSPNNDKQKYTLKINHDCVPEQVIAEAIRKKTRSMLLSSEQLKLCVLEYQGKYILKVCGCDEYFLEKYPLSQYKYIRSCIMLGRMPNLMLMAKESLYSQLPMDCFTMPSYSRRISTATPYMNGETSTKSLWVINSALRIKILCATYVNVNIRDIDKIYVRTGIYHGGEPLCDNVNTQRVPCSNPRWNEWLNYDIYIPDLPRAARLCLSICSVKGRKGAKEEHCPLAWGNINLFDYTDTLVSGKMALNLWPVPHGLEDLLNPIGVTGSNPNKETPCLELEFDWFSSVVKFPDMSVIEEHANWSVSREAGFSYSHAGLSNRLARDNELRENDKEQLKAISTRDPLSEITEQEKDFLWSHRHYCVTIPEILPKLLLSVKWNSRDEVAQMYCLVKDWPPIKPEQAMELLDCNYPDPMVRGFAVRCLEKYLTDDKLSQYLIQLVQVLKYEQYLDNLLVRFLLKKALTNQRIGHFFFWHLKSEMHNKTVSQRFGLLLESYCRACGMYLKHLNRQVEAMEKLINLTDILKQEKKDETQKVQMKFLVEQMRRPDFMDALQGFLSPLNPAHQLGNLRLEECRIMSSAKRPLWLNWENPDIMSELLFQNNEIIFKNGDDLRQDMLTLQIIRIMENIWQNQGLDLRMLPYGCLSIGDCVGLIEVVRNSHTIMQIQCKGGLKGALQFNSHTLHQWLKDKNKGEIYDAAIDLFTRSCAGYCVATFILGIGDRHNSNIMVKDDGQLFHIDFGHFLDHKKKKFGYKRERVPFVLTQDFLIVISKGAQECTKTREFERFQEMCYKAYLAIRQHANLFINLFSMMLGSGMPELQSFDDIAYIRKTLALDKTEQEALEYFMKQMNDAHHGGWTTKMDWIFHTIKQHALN

Row | Structure (SMILES) | IC50 (HepG2) [µM] | IC50 (MCF7 [1]) [µM] | IC50 (HeLa) [µM] | IC50 (PC-3) [µM] | zone of inhibition at 5000 µg/mL [2] [mm] | MIC (Candida albicans [3]) [µg/mL] | zone of inhibition at 5000 µg/mL (Candida albicans [4]) [mm] | zone of inhibition at 5000 µg/mL (Staphylococcus aureus [5]) [mm] | MIC (Staphylococcus aureus [8]) [µg/mL] | zone of inhibition at 5000 µg/mL (Bacillus cereus [21]) [mm] | MIC (Bacillus cereus [22]) [µg/mL] | also measured
1 | C/C(=N\Nc1nc(-c2cc3ccccc3o2)cs1)c1cc2ccccc2o1 | 21.2 | 25.6 | 24.1 | 34.2 | 2 | – | – | – | – | – | – | –
2 | O=CC(/N=N/c1ccc([N+](=O)[O-])cc1)=C(\O)c1cc2ccccc2o1 | 35.4 | 43.2 | 37.8 | 49.6 | – | 256 (≈ 759 µM) | 9 | 6 | 8 (≈ 23.7 µM) | – | – | zone of inhibition at 5000 µg/mL (Pseudomonas aeruginosa [6]): 10 mm; MIC (Pseudomonas aeruginosa [7]): 512 µg/mL (≈ 1520 µM)
3 | C/C(=N\Nc1nc(-c2ccccc2)cs1)c1cc2ccccc2o1 | 10.3 | 8.49 | 11.7 | 16.7 | – | – | – | – | – | – | – | selectivity ratio [9]: 4.04; Activity (MCF7 [10]): 9.36%; selectivity ratio [11]: 3.56; selectivity ratio [12]: 4.91; IC50 [13]: 4.1 µM; Activity (MCF7 [14]): 5.92%; Activity (MCF7 [15]): 30.82%; Activity (MCF7 [16]): 29.93%; IC50 (WI-38): 41.7 µM; Activity (MCF7 [17]): 39.61%; Activity (MCF7 [18]): 14.65%; selectivity ratio [19]: 2.49; Activity (MCF7 [20]): 29.57%
4 | C/C(=N\Nc1nc(-c2ccc(C)cc2)cs1)c1cc2ccccc2o1 | 14.1 | 11.1 | 14.3 | 21.4 | – | – | – | – | – | – | – | –
5 | CN(C)/C=C/C(=O)c1cc2ccccc2o1 | – | – | – | – | 5 | 256 (≈ 1190 µM) | – | – | – | – | – | –
6 | C/C(=N\Nc1nc(C)cs1)c1cc2ccccc2o1 | 4 | 4.89 | – | 8.99 | 7 | 128 (≈ 472 µM) | 10 | – | 64 (≈ 236 µM) | 11 | 128 (≈ 472 µM) | selectivity ratio [9]: 11.1; selectivity ratio [11]: 4.94; selectivity ratio [12]: 9.06; IC50 [13]: 20.5 µM; IC50 (WI-38): 44.3 µM; selectivity ratio [19]: 4.93
7 | O=CC(/N=N/c1ccc(Cl)cc1)=C(\O)c1cc2ccccc2o1 | 37.3 | – | 38.2 | 51.8 | – | – | – | 9 | 128 (≈ 392 µM) | 6 | 256 (≈ 783 µM) | –
8 | CC1(C)S[C@@H]2[C@H](NC(=O)[C@H](N)c3ccccc3)C(=O)N2[C@H]1C(=O)O [AMPICILLIN] | – | – | – | – | – | – | – | 6 | 128 (≈ 366 µM) | 10 | 128 (≈ 366 µM) | MIC (Pseudomonas aeruginosa [7]): > 5000 µg/mL; zone of inhibition at 5000 µg/mL (Escherichia coli): 10 mm
9 | OC(Cn1cncn1)(Cn1cncn1)c1ccc(F)cc1F [FLUCONAZOLE] | – | – | – | – | – | 256 (≈ 836 µM) | 8 | – | – | – | – | –
